Assays:
[1] = Inhibition of recombinant human COX2 assessed as decrease in PGE2 production at 10 uM using arachidonic acid as substrate preincubated for 15 mins prior to substrate addition for 5 mins relative to control; conditions: recombinant COX2, probe arachidonic acid
[2] = Apparent passive permeability of the compound by PAMPA; assay type: ADME
In short: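 Passive permeability by PAMPA, using a 2% lecithin in dodecane membrane. Run in triplicate.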

[3] = Tmax in cynomolgus monkey at 10 mg/kg, po; assay type: ADME, organism-based, Macaca fascicularis; conditions: in vivo
In short: (§1)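 Tmax from oral 10 mg/kg dosing. Rat: male Sprague-Dawley, 0.5% MC suspension, n = 3. Guinea pig: 20% NMP + 0.5% MC suspension, n = 3. Dog and monkey: 2.5 μL/mL Tween 80 + 0.5% MC suspension.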

[4] = system: Prostaglandin F synthase (Homo sapiens); experiment: Inhibition of human PGF synthase assessed as decrease in PGF2alpha production at 10 uM relative to control
Prostaglandin E synthase = target: T1, Prostaglandin E synthase (Canis lupus familiaris, UniProt A0SYQ0); experiment: Inhibition of mPGES1 in dog whole blood assessed as reduction in LPS-induced PGE2 production measured after 20 to 24 hrs
T1 sequence (A0SYQ0 whole entry): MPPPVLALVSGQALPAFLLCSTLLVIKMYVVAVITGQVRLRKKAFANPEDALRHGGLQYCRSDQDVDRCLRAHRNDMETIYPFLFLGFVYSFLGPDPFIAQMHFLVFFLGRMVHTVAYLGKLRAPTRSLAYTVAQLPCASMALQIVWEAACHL
In short: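 Dog whole blood stimulated with LPS. […] At least two experiments, each in duplicate; run by an external contract lab.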

CHO = experiment: Inhibition of rat mPGES1 expressed in CHO cells assessed as reduction in PGE2 production at 10 uM using PGH2 as substrate incubated for 10 mins followed by substrate addition measured for 1 min relative to control; assay type: cell-based
In short: (§2)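 Rodent enzyme protocol run as for the human and guinea pig mPGES-1 enzyme assays; single-concentration percent inhibition.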

[5] = target: Hematopoietic prostaglandin D synthase (Homo sapiens) (UniProt O60760); experiment: Inhibition of PGDS (unknown origin) at 10 uM relative to control
Sequence of Hematopoietic prostaglandin D synthase (Homo sapiens) (O60760 whole entry): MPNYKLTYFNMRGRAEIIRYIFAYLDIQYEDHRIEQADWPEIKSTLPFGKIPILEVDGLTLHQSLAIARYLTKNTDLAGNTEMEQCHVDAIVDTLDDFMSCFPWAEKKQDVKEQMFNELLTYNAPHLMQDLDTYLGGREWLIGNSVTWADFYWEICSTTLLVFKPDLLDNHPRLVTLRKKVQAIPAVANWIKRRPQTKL
In short: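 Selectivity panel against other prostanoid-pathway enzymes. % inhibition values are means of at least two experiments, each in duplicate.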

[6] = target: T2, Prostaglandin E synthase (Macaca fascicularis) (UniProt Q6PWL6); experiment: Inhibition of mPGES1 in rhesus monkey whole blood assessed as reduction in LPS-induced PGE2 production at 10 uM measured after 20 to 24 hrs relative to control; conditions: Macaca mulatta
T2 sequence (whole entry): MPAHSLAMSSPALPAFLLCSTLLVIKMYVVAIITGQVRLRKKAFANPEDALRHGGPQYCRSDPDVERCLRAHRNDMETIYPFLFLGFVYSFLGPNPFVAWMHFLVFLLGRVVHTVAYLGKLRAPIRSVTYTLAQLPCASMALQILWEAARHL
In short: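 Rhesus monkey whole blood stimulated with LPS; PGE2 inhibition measured relative to vehicle control […]. At least two experiments, each in duplicate; run by an external contract lab.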

[7] = target: T3, Prostaglandin E synthase (Mus musculus) (UniProt Q9JM51); experiment: Inhibition of mouse mPGES1 expressed in CHO cells assessed as reduction in PGE2 production at 10 uM using PGH2 as substrate incubated for 10 mins followed by substrate addition measured for 1 min relative to control; in short: as §2
T3 sequence (whole entry): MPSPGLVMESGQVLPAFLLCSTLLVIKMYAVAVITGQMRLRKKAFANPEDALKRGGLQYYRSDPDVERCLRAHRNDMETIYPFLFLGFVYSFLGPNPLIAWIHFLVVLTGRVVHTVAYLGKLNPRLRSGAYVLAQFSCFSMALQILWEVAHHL

CYP2C19 = CYP2C19 (Homo sapiens, UniProt P33261); experiment: Inhibition of CYP2C19 in human liver microsomes at 10 uM after 40 mins in presence of NADPH by LC-MS/MS analysis; assay type: ADME
Sequence of CYP2C19 (P33261 whole entry, canonical isoform): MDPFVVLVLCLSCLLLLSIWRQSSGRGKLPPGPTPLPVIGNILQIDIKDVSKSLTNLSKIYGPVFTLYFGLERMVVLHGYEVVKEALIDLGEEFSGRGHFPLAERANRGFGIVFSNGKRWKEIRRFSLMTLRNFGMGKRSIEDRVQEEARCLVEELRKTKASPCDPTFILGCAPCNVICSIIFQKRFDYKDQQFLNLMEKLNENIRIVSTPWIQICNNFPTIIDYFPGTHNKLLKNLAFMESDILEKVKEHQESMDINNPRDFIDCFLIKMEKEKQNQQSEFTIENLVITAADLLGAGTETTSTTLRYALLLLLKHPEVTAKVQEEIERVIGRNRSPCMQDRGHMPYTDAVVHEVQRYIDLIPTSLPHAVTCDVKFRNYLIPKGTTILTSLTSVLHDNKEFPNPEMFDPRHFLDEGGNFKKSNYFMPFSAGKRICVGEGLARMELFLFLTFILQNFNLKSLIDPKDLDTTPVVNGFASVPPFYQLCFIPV
In short: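 Percent inhibition of each CYP isoform by test compound at 10 µM, compared with a no-inhibitor control. Run in triplicate.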

[8] = Protein binding in human plasma at 10 uM after 5 hrs by equilibrium dialysis based LC-MS/MS analysis; assay type: ADME, cell-free; conditions: read-out: PPB (converted)
In short: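 Equilibrium dialysis at 10 μM compound; result expressed as percent bound.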

[9] = Metabolic stability in guinea pig liver microsomes assessed as parent compound remaining at 1 uM after 60 mins in presence of NADPH by LC-MS/MS analysis; assay type: ADME, Cavia porcellus, microsome; conditions: read-out: Stability
In short: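 Compound incubated 60 min at 37 °C with human, rat or guinea pig liver microsomes; percent parent remaining, triplicates.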

[10] = Tmax in Sprague-Dawley rat at 10 mg/kg, po; assay type: ADME, organism-based; conditions: in vivo; in short: as §1
[11] = target: T4, Prostacyclin synthase (Homo sapiens) (UniProt Q16647); experiment: Inhibition of recombinant human PGIS expressed in CHO cells at 10 uM relative to control; assay type: cell-based
T4 sequence (whole entry): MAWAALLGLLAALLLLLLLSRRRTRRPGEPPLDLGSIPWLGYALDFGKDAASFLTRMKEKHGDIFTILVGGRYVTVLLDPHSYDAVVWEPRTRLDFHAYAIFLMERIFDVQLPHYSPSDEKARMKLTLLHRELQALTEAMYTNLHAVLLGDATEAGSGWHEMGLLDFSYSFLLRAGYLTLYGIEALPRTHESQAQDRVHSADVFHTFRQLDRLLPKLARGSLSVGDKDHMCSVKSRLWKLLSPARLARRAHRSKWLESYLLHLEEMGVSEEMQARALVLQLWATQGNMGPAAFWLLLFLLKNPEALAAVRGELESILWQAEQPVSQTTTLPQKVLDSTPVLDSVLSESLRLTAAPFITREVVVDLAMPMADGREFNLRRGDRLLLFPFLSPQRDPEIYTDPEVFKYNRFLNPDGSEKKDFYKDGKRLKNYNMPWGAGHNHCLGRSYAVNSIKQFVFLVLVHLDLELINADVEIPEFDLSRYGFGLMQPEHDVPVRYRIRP

[12] = Cmax in Dunkin-Hartley guinea pig at 10 mg/kg, po; assay type: ADME, organism-based, Cavia porcellus; set-up: dose 10 mg/kg, route oral; conditions: in vivo
In short: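 Single oral dose of 10 mg/kg. Cmax and AUC0-24 taken from the oral arm. Rat: male Sprague-Dawley, dosed in 0.5% methylcellulose suspension, mean ± SD (n = 3). Guinea pig: 20% NMP + 0.5% MC suspension, mean ± SD (n = 3). Dog and cynomolgus monkey: 2.5 μL/mL Tween 80 + 0.5 (w/v) MC suspension.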

[13] = Ratio of drug uptake in brain to plasma of cynomolgus monkey at 10 mg/kg, po; assay type: ADME, organism-based, Macaca fascicularis; conditions: read-out: BPR
[14] = target: Prostaglandin F synthase (Homo sapiens); experiment: Inhibition of human PGF synthase assessed as decrease in PGF2alpha production

inhibition at 5 min, 10 µM [1] [%]	Papp [2] [×10⁻⁶ cm/s]	Tmax [3] [h]	inhibition [4] [%]	IC50 (Prostaglandin E synthase) [µM]	inhibition [5] [%]	inhibition [6] [%]	inhibition [7] [%]	inhibition at 40 min, 10 µM (CYP2C19) [%]	fraction unbound at 5 h, 10 µM [8]	remaining at 1 h, 1 µM [9] [%]	Tmax [10] [h]	inhibition [11] [%]	Cmax [12] [ng/mL]	Kp [13]	IC50 [14] [µM]	SMILES	inhibition (CHO) [%]
31	1.34	12	17.9	3.03	19.5	48.2	8.2	16	0.0003	46	4	7.5	80	0.16		Cc1cccc(Cl)c1Nc1nc2cc(C(=O)Nc3cc(C(F)(F)F)ccc3F)c3c(c2[nH]1)CC(C)(C)O3	0
23.1	0.33	24	100	6.22	0	50.4	22.1	55	0.0054	100	2	2.5	361	0.32	2.32	CC1(C)Cc2c(c(C(=O)Nc3ccc(F)c(C(F)(F)F)c3)cc3nc(Nc4c(F)cccc4Cl)[nH]c23)O1	10.5
28.7	0.62		99.2		5.8		14.4	33	0.0004	79		5.6			2.47	CC1(C)Cc2c(c(C(=O)Nc3cc(C(F)(F)F)ccc3F)cc3nc(Nc4c(F)cccc4Cl)[nH]c23)O1	11.7

Second part, the molecule before the results:

SMILES	inhibition at 5 min, 10 µM [1] [%]	Papp [2] [×10⁻⁶ cm/s]	Tmax [3] [h]	inhibition [4] [%]	IC50 (Prostaglandin E synthase) [µM]	inhibition [5] [%]	inhibition [6] [%]	inhibition [7] [%]	inhibition at 40 min, 10 µM (CYP2C19) [%]	fraction unbound at 5 h, 10 µM [8]	remaining at 1 h, 1 µM [9] [%]	Tmax [10] [h]	inhibition [11] [%]	Cmax [12] [ng/mL]	Kp [13]	IC50 [14] [µM]	inhibition (CHO) [%]
CC1(C)Cc2c(c(C(=O)Nc3ccc(C(F)(F)F)cn3)cc3nc(Nc4c(Cl)cccc4Cl)[nH]c23)O1	35.9	0.63	6	15.4	3.54	15.1	37	10.9	15	0.0004	71	4	4.3	91	0.37		7.1
Cn1c(Nc2c(F)cccc2Cl)nc2cc(C(=O)Nc3cccc(C(F)(F)F)c3)c3c(c21)CC(C)(C)O3	6.5			61.4		16.5		5.2	36	0.0029	51		3.9			3.18	3.4
Cc1cccc(Cl)c1Nc1nc2cc(C(=O)Nc3cc(C(F)F)ccc3F)c3c(c2[nH]1)CC(C)(C)O3	43.2					27.6		2.5	14	0.0008	60		20.1				0.7
